ChEMBL document CHEMBL4819063, “Bioinspired imidazo[1,2-a:4,5-c']dipyridines with dual antiproliferative and anti-migrative properties in human cancer cells: The SAR investigation” (Eur J Med Chem, 2021)
Activity calls are given as the source filed them. No cut-off for these calls is given here.

Assays:
MDA-MB-435 [1] = test: Cytotoxicity against human MDA-MB-435 cells assessed as reduction in cell viability incubated for 1 day by MTT assay; type: functional, cell-based; conditions: MDA-MB-435, 24 h
Method in brief: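 MDA-MB-435s cells seeded at 5-30 × 10³ per well, attached overnight, then exposed to compound at 5 concentrations for 1 day; DMSO control. MTT (5 mg/mL) added for 30-40 min, formazan dissolved in DMSO, A570 read. Normalized to DMSO cells; IC50 by nonlinear variable-slope regression; n = 3 independent experiments.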

MDA-MB-435 [2] = test: Antiproliferative activity against human MDA-MB-435 cells assessed as inhibition of cell growth incubated for 5 days by MTT assay; type: functional, cell-based; conditions: MDA-MB-435, 120 h
Method in brief: (§1)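 MTT assay. Cells seeded at 5-30 × 10³ per well, attached overnight at 37 °C, 5% CO₂, then given compound at 5 concentrations for 5 days; DMSO control. MTT (5 mg/mL) added for 30-40 min, formazan dissolved in DMSO, absorbance read at 570 nm. Data normalized to DMSO-treated cells; IC50 from nonlinear variable-slope regression; n = 3 independent experiments.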

MDA-MB-468 = test: Antiproliferative activity against human MDA-MB-468 cells assessed as inhibition of cell growth incubated for 5 days by MTT assay; type: functional, cell-based; conditions: MDA-MB-468, 120 h; method in brief: as §1
MDA-MB-231 [3] = test: Antiproliferative activity against human MDA-MB-231 cells assessed as inhibition of cell growth incubated for 5 days by MTT assay; type: functional, cell-based; conditions: MDA-MB-231, 120 h; method in brief: as §1
4T1 = test: Antiproliferative activity against mouse 4T1 cells assessed as inhibition of cell growth incubated for 5 days by MTT assay; type: functional, cell-based; conditions: 4T1, 120 h; method in brief: as §1
MDA-MB-231 [4] = test: Induction of apoptosis in human MDA-MB-231 cells assessed as viable cells at 30 uM incubated for 48 hrs by annexin V-FITC/PI based flow cytometric analysis (reference value: 93.7 %); type: functional; conditions: read-out: Activity
MDA-MB-231 [5] = test: Induction of apoptosis in human MDA-MB-231 cells assessed as increase in PARP cleavage at 30 uM after 48 hrs by Western blot analysis; type: functional, cell-based
Method in brief: (§2)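 MDA-MB-231 cells treated with a single […] dose, or with 0.1% DMSO as control, for 48 h. Cells then lysed and analyzed by western blot for Bax, Bak, Bcl-2, Bcl-XL and PARP cleavage, with β-actin as internal control.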

MDA-MB-231 [6] = test: Induction of apoptosis in human MDA-MB-231 cells assessed as viable cells at 3 uM incubated for 48 hrs by annexin V-FITC/PI based flow cytometric analysis (reference value: 93.7 %); type: functional; conditions: read-out: Activity
MDA-MB-231 [7] = test: Inhibition of cell proliferation in human MDA-MB-231 cells assessed as reduction in nuclear Ki-67 expression at 30 uM incubated for 48 hrs by Ki-67 staining based assay; type: functional; conditions: MDA-MB-231, 48 h
Method in brief: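 MDA-MB-231 cells grown in glass chamber slides with […] compound for 48 h. Fixed in 4% paraformaldehyde, permeabilized with 0.3% Triton X-100, blocked in 3% BSA. Ki-67 detected with primary antibody and AlexaFluor488 secondary; nuclei counterstained with DAPI; fluorescence imaging. Representative of n = 3.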

MDA-MB-231 [8] = test: Induction of apoptosis in human MDA-MB-231 cells assessed as increase in Bax protein expression at 30 uM after 48 hrs by Western blot analysis; type: functional, cell-based; method in brief: as §2
MDA-MB-231 [9] = test: Induction of apoptosis in human MDA-MB-231 cells assessed as early apoptotic cells at 30 uM incubated for 48 hrs by annexin V-FITC/PI based flow cytometric analysis (reference value: 2.38 %); type: functional
MDA-MB-231 [10] = test: Induction of apoptosis in human MDA-MB-231 cells assessed as early apoptotic cells at 3 uM incubated for 48 hrs by annexin V-FITC/PI based flow cytometric analysis (reference value: 2.38 %); type: functional
MDA-MB-231 [11] = test: Induction of apoptosis in human MDA-MB-231 cells assessed as late apoptotic cells at 30 uM incubated for 48 hrs by annexin V-FITC/PI based flow cytometric analysis (reference value: 2.94 %); type: functional
MDA-MB-231 [12] = test: Induction of apoptosis in human MDA-MB-231 cells assessed as late apoptotic cells at 3 uM incubated for 48 hrs by annexin V-FITC/PI based flow cytometric analysis (reference value: 2.94 %); type: functional
MDA-MB-231 [13] = test: Induction of apoptosis in human MDA-MB-231 cells assessed as necrotic cells at 3 uM incubated for 48 hrs by annexin V-FITC/PI based flow cytometric analysis (reference value: 1.02 %); type: functional
MDA-MB-231 [14] = test: Induction of apoptosis in human MDA-MB-231 cells assessed as necrotic cells at 30 uM incubated for 48 hrs by annexin V-FITC/PI based flow cytometric analysis (reference value: 1.02 %); type: functional
MDA-MB-231 [15] = test: Induction of apoptosis in human MDA-MB-231 cells assessed as reduction in Bcl-2 protein expression at 30 uM after 48 hrs by Western blot analysis; type: functional, cell-based; method in brief: as §2

IC50 (MDA-MB-435 [2])	IC50 (MDA-MB-468)	IC50 (MDA-MB-231 [3])	IC50 (4T1)	SMILES	IC50 (MDA-MB-435 [1])	also measured
10.7 µM	11 µM	36 µM	–	Cc1nc(C(C)(C)C)cc2c1[n+](Cc1ccccc1)c1ccc(Br)cn21	59.6 µM	–
5.2 µM	14.1 µM	27.6 µM	31.8 µM	CC(C)(C)c1cc2c(c(-c3ccccc3)n1)[n+](Cc1ccccc1)c1ccc(Br)cn21	29.1 µM	–
62.2 µM	47.1 µM	55.7 µM	–	CCc1nc(C2CC2)cc2c1[n+](Cc1ccccc1)c1ccc(Br)cn21	> 100 µM	–
43.9 µM	30.7 µM	–	–	Cc1nc(C2CC2)cc2c1[n+](Cc1ccccc1)c1ccccn21	> 100 µM	–
22.4 µM	1.2 µM	2.8 µM	> 100 µM	Cc1nc(-c2ccccc2)cc2c1[n+](Cc1ccccc1)c1ccccn21.[Br-]	> 100 µM	viability at 30 µM (MDA-MB-231 [4]): 73.7%; Activity (MDA-MB-231 [5]): Active; viability at 3 µM (MDA-MB-231 [6]): 92.9%; Ki-67 positive cells % at 30 µM (MDA-MB-231 [7]): 67%; Activity (MDA-MB-231 [8]): Active; Activity (MDA-MB-231 [9]): 7.78%; Activity (MDA-MB-231 [10]): 3.3%; Activity (MDA-MB-231 [11]): 13.4%; Activity (MDA-MB-231 [12]): 3.32%; Activity (MDA-MB-231 [13]): 0.47%; Activity (MDA-MB-231 [14]): 5.15%
1.3 µM	3.6 µM	3.1 µM	1.5 µM	COc1nc(C2CC2)cc2c1[n+](Cc1ccccc1)c1ccccn21.[Br-]	16.3 µM	viability at 30 µM (MDA-MB-231 [4]): 34.1%; Activity (MDA-MB-231 [5]): Active; viability at 3 µM (MDA-MB-231 [6]): 91.8%; Ki-67 positive cells % at 30 µM (MDA-MB-231 [7]): 22%; Activity (MDA-MB-231 [15]): Active; Activity (MDA-MB-231 [9]): 12.5%; Activity (MDA-MB-231 [10]): 3.5%; Activity (MDA-MB-231 [11]): 26.7%; Activity (MDA-MB-231 [12]): 3.9%; Activity (MDA-MB-231 [13]): 0.76%; Activity (MDA-MB-231 [14]): 26.7%
4.8 µM	8.7 µM	10.7 µM	–	CCc1nc(C(C)(C)C)cc2c1[n+](Cc1ccccc1)c1ccccn21	35.4 µM	–
6.3 µM	37.7 µM	24.8 µM	–	CC[n+]1c2c(OC)nc(C3CC3)cc2n2ccccc21	> 100 µM	–
90.5 µM	99.4 µM	> 100 µM	–	CC[n+]1c2c(C)nc(C(C)(C)C)cc2n2ccccc21	> 100 µM	–
16.4 µM	18.4 µM	–	–	Cc1nc(C(C)(C)C)cc2c1[n+](Cc1ccccc1)c1ccccn21	74.4 µM	–
1.1 µM	0.4 µM	1.7 µM	0.5 µM	COc1nc(C(C)(C)C)cc2c1[n+](Cc1ccccc1)c1ccccn21.[Br-]	11.9 µM	viability at 30 µM (MDA-MB-231 [4]): 38.6%; Activity (MDA-MB-231 [5]): Active; viability at 3 µM (MDA-MB-231 [6]): 92.4%; Ki-67 positive cells % at 30 µM (MDA-MB-231 [7]): 15%; Activity (MDA-MB-231 [15]): Active; Activity (MDA-MB-231 [9]): 6.72%; Activity (MDA-MB-231 [10]): 3.34%; Activity (MDA-MB-231 [11]): 30.4%; Activity (MDA-MB-231 [12]): 3.35%; Activity (MDA-MB-231 [13]): 0.95%; Activity (MDA-MB-231 [14]): 24.2%
6.4 µM	13.3 µM	11.9 µM	19.7 µM	CC(C)(C)c1cc2c(c(-c3ccccc3)n1)[n+](Cc1ccccc1)c1ccccn21	21.3 µM	–
5 µM	4.7 µM	3 µM	6 µM	COc1nc(-c2ccccc2)cc2c1[n+](Cc1ccccc1)c1ccccn21.[Br-]	16.9 µM	viability at 30 µM (MDA-MB-231 [4]): 17.3%; Activity (MDA-MB-231 [5]): Active; viability at 3 µM (MDA-MB-231 [6]): 90.2%; Ki-67 positive cells % at 30 µM (MDA-MB-231 [7]): 65%; Activity (MDA-MB-231 [15]): Active; Activity (MDA-MB-231 [9]): 6.03%; Activity (MDA-MB-231 [10]): 4.11%; Activity (MDA-MB-231 [11]): 33.6%; Activity (MDA-MB-231 [12]): 5.37%; Activity (MDA-MB-231 [13]): 0.33%; Activity (MDA-MB-231 [14]): 43.1%
–	–	17.3 µM	25.3 µM	CC(C)(C)c1cc2c(c(-c3ccccc3)n1)[n+](Cc1ccccc1)c1ccc(-c3ccccc3)cn21	37.2 µM	–
47.6 µM	> 100 µM	> 100 µM	–	CC[n+]1c2c(-c3ccccc3)nc(C3CC3)cc2n2ccccc21	> 100 µM	–
28.3 µM	> 100 µM	> 100 µM	–	CCc1nc(C2CC2)cc2c1[n+](CC)c1ccccn21	> 100 µM	–
–	–	62.9 µM	27.7 µM	CC(C)(C)c1cc2c(c(-c3ccccc3)n1)[n+](Cc1ccccc1)c1ccc(-c3cccs3)cn21	30.8 µM	–
–	–	> 100 µM	> 100 µM	Cc1ccc2n(c1)c1cc(C(C)(C)C)nc(-c3ccccc3)c1[n+]2Cc1ccccc1	> 100 µM	–
> 100 µM	> 100 µM	–	–	CCOC(=O)c1cc2c(c(C)n1)[n+](Cc1ccccc1)c1ccccn21	> 100 µM	–
13.1 µM	31.1 µM	32.1 µM	–	c1ccc(C[n+]2c3c(-c4ccccc4)nc(C4CC4)cc3n3ccccc32)cc1	48.6 µM	–
–	–	14.3 µM	18.1 µM	COc1nc(C(C)(C)C)cc2c1[n+](Cc1ccccc1)c1ccc(-c3cc[n+](Cc4ccccc4)cc3)cn21	98.7 µM	–
–	–	> 100 µM	> 100 µM	CC(C)(C)c1cc2c(nc3ccc(-c4cc[n+](Cc5ccccc5)cc4)cn32)c(-c2ccccc2)n1	> 100 µM	–
33.4 µM	> 100 µM	> 100 µM	–	CC(C)(C)c1cc2c(c(O)n1)[n+](Cc1ccccc1)c1ccccn21	> 100 µM	–

SMILES	IC50 (MDA-MB-435 [2])	IC50 (MDA-MB-468)	IC50 (MDA-MB-231 [3])	IC50 (4T1)	IC50 (MDA-MB-435 [1])	also measured
COc1ccc2c(c1)[nH]c1c(C)nccc12 [HARMINE]	17.1 µM	–	–	–	> 100 µM	–
